Measured values reported in ChEMBL document CHEMBL4725472, “Synthesis and Evaluation of Ginkgolic Acid Derivatives as SUMOylation Inhibitors” (ACS Med Chem Lett, 2020).
Values belong to the compound of their own block, whether it stands above or below them. Active and inactive are the calls of the source. The calls are words filed in the database; no cut-off is given here.

What was measured:
[1] = target: Small ubiquitin-related modifier 1 (Homo sapiens) (UniProt P63165); experiment: Inhibition of SUMO1 in human PC3 cells assessed as reduction in SUMOylation level at 10 to 20 uM measured after 24 hrs by western blot analysis; assay type: cell-based; details: PC-3, dose microM 10-20, time 24.0 hrs
Chain of Small ubiquitin-related modifier 1 (Homo sapiens) (P63165 whole entry): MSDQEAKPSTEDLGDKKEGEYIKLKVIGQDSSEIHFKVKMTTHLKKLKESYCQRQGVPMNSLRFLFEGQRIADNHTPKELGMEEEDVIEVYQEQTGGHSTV

[2] = target: Small ubiquitin-related modifier 1 (Homo sapiens) (UniProt P63165); experiment: Inhibition of SUMO1 (unknown origin) assessed as reduction in SUMOylated RanGAP1 level at 50 uM incubated for 60 mins by western blot analysis
Summary of the method: (§1)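 Cell-free RanGAP1 SUMOylation reaction; compounds dissolved in the reaction medium at 50 μM for the initial screen, then retested at 5 μM.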

PC3 (Homo sapiens) = experiment: Cytotoxicity against human PC3 cells assessed as cell death at 10 to 20 uM incubated for 24 hrs by crystal violet staining based spectrophotometric analysis; details: dose microM 10-20, time 24.0 hrs
[3] = target: Small ubiquitin-related modifier 2 (Homo sapiens) (UniProt P61956); experiment: Inhibition of SUMO2 in human PC3 cells assessed as reduction in SUMOylation level at 10 uM measured after 24 hrs by western blot analysis; assay type: cell-based; details: PC-3
Chain of Small ubiquitin-related modifier 2 (Homo sapiens) (P61956 whole entry): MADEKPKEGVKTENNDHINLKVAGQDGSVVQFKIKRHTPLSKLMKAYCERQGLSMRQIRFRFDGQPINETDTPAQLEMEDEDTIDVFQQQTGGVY

PC-3 [4] = experiment: Induction of autophagy-mediated apoptosis in human PC3 cells assessed as increase in cleave PARP level at 20 uM measured after 24 hrs by western blot analysis; assay type: functional, cell-based
Summary of the method: (§2)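 PC3 cells treated at 10 or 20 μM; cleaved PARP and LC3II levels assessed by immunoblot as apoptosis and autophagy markers.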

PC-3 [5] = experiment: Induction of autophagy in human PC3 cells assessed as increased of LC3-II level at 20 uM incubated for 24 hrs by Western blot analysis; assay type: functional, cell-based; summary of the method: as §2
PC-3 [6] = experiment: Induction of autophagy in human PC3 cells assessed as increased of LC3-II level at 10 uM incubated for 24 hrs by Western blot analysis; assay type: functional, cell-based; summary of the method: as §2
[7] = target: Small ubiquitin-related modifier 1 (Homo sapiens) (UniProt P63165); experiment: Inhibition of SUMO1 in human MDA-MB-231 cells assessed as reduction in SUMOylation level at 10 uM measured after 24 hrs by western blot analysis; assay type: cell-based
PC-3 [8] = experiment: Induction of autophagy-mediated apoptosis in human PC3 cells assessed as increase in cleave PARP level at 10 uM measured after 24 hrs by western blot analysis; assay type: functional, cell-based; summary of the method: as §2
[9] = target: Small ubiquitin-related modifier 1 (Homo sapiens) (UniProt P63165); experiment: Inhibition of SUMO1 (unknown origin) assessed as reduction in SUMOylated RanGAP1 level at 5 uM incubated for 60 mins by western blot analysis; summary of the method: as §1
MDA-MB-231 = experiment: Cytotoxicity against human MDA-MB-231 cells assessed as reduction in cell viability incubated for 48 hrs by crystal violet staining based spectrophotometric analysis; assay type: functional; details: MDA-MB-231, 48 h
Summary of the method: (§3)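 PC3 and MDA-MB-231 cells exposed to compounds for 48 h at 10 or 20 μM; viability compared with nontreated cells (significance P ≤ 0.05); IC50 values determined in both lines; at least three independent experiments, mean ± SEM.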

PC-3 [10] = experiment: Cytotoxicity against human PC3 cells assessed as reduction in cell viability incubated for 48 hrs by crystal violet staining based spectrophotometric analysis; assay type: functional; details: PC-3, 48 h; summary of the method: as §3

SMILES: CCCCCCCCCCCCCc1cccc(O)c1C(=O)O
inhibition [1]: Active
inhibition [2]: Active
Activity (PC3 (Homo sapiens)): Active
inhibition [3]: Active
Activity (PC-3 [4]): Active
Activity (PC-3 [5]): Active
Activity (PC-3 [6]): Active
inhibition [7]: Active
Activity (PC-3 [8]): Active

SMILES: CCCCCCCCCCCc1cccc(O)c1C(=O)O
inhibition [1]: Active
inhibition [2]: Active
Activity (PC3 (Homo sapiens)): Active
inhibition [3]: Active
Activity (PC-3 [4]): Active
Activity (PC-3 [5]): Active
Activity (PC-3 [6]): Active
inhibition [7]: Active
Activity (PC-3 [8]): Active

SMILES: CCCCCCCCCCCCCCCc1cccc(O)c1C(=O)O
inhibition [2]: Active

SMILES: CCCCCC/C=C/c1cccc(O)c1C(=O)O
inhibition [2]: inactive

SMILES: CCCCCCCCCCCc1ccc(O)c(C(=O)O)c1
inhibition [2]: inactive

SMILES: CCCCCCCCCCCc1cccc(C(=O)O)c1O
inhibition [2]: inactive

SMILES: CCCCCCCCCCCCCc1cccc(C(=O)O)c1O
inhibition [1]: inactive
inhibition [2]: inactive
IC50 (MDA-MB-231): 12.8 µM
IC50 (PC-3 [10]): 14.8 µM
Activity (PC-3 [4]): Active
Activity (PC-3 [5]): Active
Activity (PC-3 [6]): inactive
inhibition [7]: inactive
Activity (PC-3 [8]): inactive

SMILES: CCCCCCCCc1cccc(O)c1C(=O)O
inhibition [2]: inactive

SMILES: CCCCCCCCCCCCCCCc1cccc(C(=O)O)c1O
inhibition [2]: inactive

SMILES: CCCCCCc1cccc(O)c1C(=O)O
inhibition [2]: inactive

SMILES: CCCCCCCCCCCCCc1ccc(O)c(C(=O)O)c1
inhibition [2]: inactive

SMILES: CCCCCCCCCCCCC/C=C/c1cccc(O)c1C(=O)O
inhibition [2]: Active

SMILES: CCCCCCCCCCCCCCCc1ccc(C(=O)O)c(O)c1
inhibition [2]: inactive

SMILES: CCCC/C=C/c1cccc(O)c1C(=O)O
inhibition [2]: inactive

SMILES: CCCCCCCCCCCCCCCc1ccc(O)c(C(=O)O)c1
inhibition [2]: inactive

Further lines, with some results ahead:

inhibition [2]: inactive
SMILES: CCCCCCCCCCC/C=C/c1ccc(C(=O)O)c(O)c1

inhibition [1]: Active
inhibition [2]: Active
inhibition [3]: Active
inhibition [9]: Active
inhibition [7]: Active
SMILES: CCCCCCCCC/C=C/c1cccc(O)c1C(=O)O
Activity (PC3 (Homo sapiens)): Active
Activity (PC-3 [4]): Active
Activity (PC-3 [5]): Active
Activity (PC-3 [6]): Active
Activity (PC-3 [8]): Active

inhibition [1]: Active
inhibition [2]: Active
inhibition [3]: Active
inhibition [9]: Active
inhibition [7]: Active
SMILES: CCCCCCCCCCC/C=C/c1cccc(O)c1C(=O)O
IC50 (MDA-MB-231): 8.2 µM
Activity (PC3 (Homo sapiens)): Active
IC50 (PC-3 [10]): 10.8 µM
Activity (PC-3 [4]): Active
Activity (PC-3 [5]): Active
Activity (PC-3 [6]): Active
Activity (PC-3 [8]): Active

inhibition [2]: inactive
SMILES: CCCCCCCCCCCCC/C=C/c1cccc(C(=O)O)c1O

inhibition [2]: inactive
SMILES: CCCCCCCCCCC/C=C/c1cccc(C(=O)O)c1O

inhibition [2]: inactive
SMILES: CCCCCCCCCCC/C=C/c1ccc(O)c(C(=O)O)c1

inhibition [2]: inactive
SMILES: CCCCCCCCCCCCC/C=C/c1ccc(C(=O)O)c(O)c1

inhibition [2]: inactive
SMILES: CCCCCCCCCCCc1ccc(C(=O)O)c(O)c1

inhibition [2]: inactive
SMILES: CCCCCCCCCCCCC/C=C/c1ccc(O)c(C(=O)O)c1

inhibition [2]: inactive
SMILES: CCCCCCCCC/C=C/c1ccc(C(=O)O)c(O)c1

inhibition [2]: inactive
SMILES: CCCCCCCCCCCCCc1ccc(C(=O)O)c(O)c1

inhibition [2]: inactive
SMILES: CCCCCCCCC/C=C/c1ccc(O)c(C(=O)O)c1

inhibition [2]: inactive
SMILES: CCCCCCCCC/C=C/c1cccc(C(=O)O)c1O
